NS3 helicase inh – inhibitors of Hepatitis C virus NS3 helicase; NS3 helicase DNA unwinding, Cy5 molecular beacon fluorescence; inhibition, % at 10.9 µM; 290,000 tested, 0.56% active; AID 1800;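 active = inhibition above the mean of all tested compounds plus 3 SD, set per campaign, cut at about 35% in these data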
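System: HCV NS3 helicase fragment; control set: DMSO and thioflavine S; technique: Cy5 fluorescence at 0 and 60 min, beacon hairpin quenching; reagent: beacon DNA duplex substrate plus ATP; replicates: singlicate; schedule: 1 h reaction at 25 °C, ATP-initiated; medium: MOPS buffer pH 6.5 with MgCl2, DTT, Tween20, BSA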
NSD2 inh – inhibitors of human histone methyltransferase NSD2; inhibition, % at 12.5 µM; NSD2 peptide methylation, AlphaScreen, 120 min; 310,000 tested, 0.54% active; O96028
DNMT1 inh – blocks human DNA methyltransferase DNMT1 | P26358 | DNMT1 molecular beacon, Hinp1I cleavage, fluorescence | inhibition (reported as % activation of signal), % at 10 µM | 360,000 tested, 0.83% active | AID 588458
Target sequence (P26358 504-1616 limits assumed): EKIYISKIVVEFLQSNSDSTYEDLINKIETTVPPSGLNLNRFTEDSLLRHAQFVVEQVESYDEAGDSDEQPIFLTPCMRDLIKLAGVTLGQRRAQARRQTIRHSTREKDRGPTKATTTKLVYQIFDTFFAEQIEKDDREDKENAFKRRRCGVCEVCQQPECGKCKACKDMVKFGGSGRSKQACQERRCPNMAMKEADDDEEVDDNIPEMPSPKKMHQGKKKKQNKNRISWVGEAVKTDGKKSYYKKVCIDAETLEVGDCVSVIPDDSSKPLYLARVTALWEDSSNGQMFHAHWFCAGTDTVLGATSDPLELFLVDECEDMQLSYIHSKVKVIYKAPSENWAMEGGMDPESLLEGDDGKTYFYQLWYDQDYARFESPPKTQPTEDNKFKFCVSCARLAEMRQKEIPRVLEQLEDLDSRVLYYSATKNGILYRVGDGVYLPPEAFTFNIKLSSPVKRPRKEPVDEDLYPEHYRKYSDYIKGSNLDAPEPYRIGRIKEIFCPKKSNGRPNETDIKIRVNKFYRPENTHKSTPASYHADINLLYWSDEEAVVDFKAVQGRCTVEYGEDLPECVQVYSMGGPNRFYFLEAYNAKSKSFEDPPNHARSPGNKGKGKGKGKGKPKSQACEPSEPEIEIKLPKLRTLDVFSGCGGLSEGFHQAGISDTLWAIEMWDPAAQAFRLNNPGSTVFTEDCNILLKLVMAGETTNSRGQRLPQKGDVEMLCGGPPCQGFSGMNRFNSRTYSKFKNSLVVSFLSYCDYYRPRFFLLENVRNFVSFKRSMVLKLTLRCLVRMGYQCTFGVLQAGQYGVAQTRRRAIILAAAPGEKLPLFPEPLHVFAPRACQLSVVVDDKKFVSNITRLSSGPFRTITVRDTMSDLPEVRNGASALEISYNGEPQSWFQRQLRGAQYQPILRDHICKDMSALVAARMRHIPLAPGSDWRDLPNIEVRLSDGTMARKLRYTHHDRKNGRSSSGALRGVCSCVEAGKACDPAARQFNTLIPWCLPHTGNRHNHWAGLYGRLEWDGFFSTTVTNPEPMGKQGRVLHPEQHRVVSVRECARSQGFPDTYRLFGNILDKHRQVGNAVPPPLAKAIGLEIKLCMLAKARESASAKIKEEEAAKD
Casp6 inh – inhibitors of human caspase-6; P55212; inhibition, % at 12.5 µM; 350,000 tested, 0.53% active; purified caspase-6, Z-VEID-R110 cleavage fluorescence; AID 686996;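 active = mean inhibition across replicates at least about 35%, with every replicate also reaching that limit, limit read from the data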
DNMT1 inh conf – confirmation of human DNMT1 inhibitors; inhibition, % at 10 µM; shares compounds with DNMT1 inh; DNMT1 molecular beacon HinP1I cleavage, fluorescence; 2,300 tested, 8% active;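 active = average inhibition of at least 30% in the single-concentration confirmation test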
Beacon interf – shows spectral interference in the DNMT1 beacon assay; shares compounds with DNMT1 inh; DNMT1 molecular beacon spectral interference counterscreen, fluorescence 485/520; activation (fluorescence interference), % at 10 µM; 2,300 tested, 1% active; AID 602387;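 active = activation of at least 30% at 10 µM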;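 note: DNMT1 catalytic domain with a HinP1I cleavage step and a FAM/dabcyl DNA beacon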
Of the large screens only hits and unclear results are named; the others gave an inactive call (follow-up assays come after a bar, where shown). A selection: hits, their analogues and other compounds. The true share with any hit is near 1.5%. Cut-off read from the data, not from the text of the source, unless noted: active = inhibition above about 50%; inactive = the rest.

Cc1ccc(C(O)c2ncc(-c3ccc4ccccc4c3)[nH]2)cc1 (stereo not drawn)	none (no result: NS3 helicase inh)
COc1ccccc1CNC(=O)C[C@H]1CC[C@@H]2[C@H](COC[C@@H](O)CN2C(=O)Nc2ccccc2)O1	none (no result: NS3 helicase inh, NSD2 inh, DNMT1 inh)
CC(C)NC(=O)N(C)C[C@H]1Oc2ccc(NC(=O)Nc3ccc(F)cc3)cc2C(=O)N([C@@H](C)CO)C[C@@H]1C	none (no result: NS3 helicase inh, NSD2 inh, DNMT1 inh)
O=C(O)C1=C(C(=O)O)C2C=CC1C2	DNMT1 inh 60, Casp6 inh 53 (no result: NS3 helicase inh) | DNMT1 inh conf inactive | Beacon interf inactive
CO[C@@H]1CC[C@H]2CCN(C)C(=O)C[C@@H](c3ccccc3)CN(C)C(=O)c3cccc(C#N)c3OC[C@H]1O2	none (no result: NS3 helicase inh, NSD2 inh, DNMT1 inh)
O=C(/C=C/c1ccco1)NC(=S)Nc1cc(-c2nc3ccccc3s2)ccc1Cl	DNMT1 inh 98 | DNMT1 inh conf inactive | Beacon interf inactive
Oc1ccc(N=Cc2ccc(-c3cccs3)s2)cc1	DNMT1 inh 77 (no result: NSD2 inh, Casp6 inh) | DNMT1 inh conf inactive | Beacon interf inactive
O=C(CSc1nnc(-c2ccco2)o1)c1ccc[nH]1	DNMT1 inh 55 | DNMT1 inh conf inactive | Beacon interf inactive
CCNCc1cc(Br)c(OCC(=O)Nc2ccccc2)c(OC)c1	none (no result: Casp6 inh)
C[C@H]1CN([C@@H](C)CO)S(=O)(=O)c2ccc(C#CCN(C)C)cc2O[C@H]1CN(C)Cc1ccncc1	none (no result: NS3 helicase inh, NSD2 inh, DNMT1 inh)
O=C(O)CCc1ccc(-c2ccc(Br)cc2)n1Cc1ccco1	DNMT1 inh 73 (no result: Casp6 inh) | DNMT1 inh conf inactive | Beacon interf inactive
COc1cccc(C2C(C(=O)c3cccs3)=C(O)C(=O)N2c2cc(C)on2)c1 (stereo not drawn)	none (no result: Casp6 inh)
CCCC#Cc1ccc([C@H]2[C@@H](CO)N(C(C)=O)[C@@H]2CNC(=O)C2CC2)cc1	none (no result: NS3 helicase inh, NSD2 inh, DNMT1 inh)
C[C@H]1CN([C@@H](C)CO)C(=O)Cc2cc(NC(=O)Nc3ccc(C(F)(F)F)cc3)ccc2O[C@H]1CN(C)S(=O)(=O)c1ccccc1	none (no result: NS3 helicase inh, NSD2 inh, DNMT1 inh)
COC(=O)c1ccc(/C=C/C(=O)OCC(=O)Nc2ncc(Cl)cc2Cl)cc1	none (no result: NS3 helicase inh)
[O-][n+]1c2ccccc2[n+]([O-])c2cc(O)ccc21	DNMT1 inh 56, Casp6 inh 68 | DNMT1 inh conf inactive | Beacon interf inactive
NC(=O)CSc1nc2scc(-c3ccco3)c2c(=O)n1-c1ccccc1	DNMT1 inh 50 (no result: NSD2 inh, Casp6 inh) | DNMT1 inh conf inactive | Beacon interf inactive
O=C(Nc1cccc(C(F)(F)F)c1)c1cc2ncc(Br)cn2n1	none
Cc1cc(-c2ccco2)c(C#N)c2nc3ccccc3n12	DNMT1 inh 69 (no result: Casp6 inh) | DNMT1 inh conf inactive | Beacon interf inactive
S=C1Nc2ccccc2CS1	none (no result: NS3 helicase inh, Casp6 inh)
CN(C)C(=O)c1ccc(-c2ccc([C@@H]3[C@@H](CO)N4C(=O)CN(C(=O)C5CCCC5)C[C@@H]34)cc2)cc1	none (no result: NS3 helicase inh, NSD2 inh, DNMT1 inh)
CCN(CC)S(=O)(=O)c1cccc(C(=O)N[C@H](C(=O)NC2=NCCS2)C(C)C)c1	DNMT1 inh 66 (no result: NS3 helicase inh) | DNMT1 inh conf inactive | Beacon interf inactive
CCN(CC)S(=O)(=O)c1ccc(/C=C/C(=O)OCC(=O)NCc2ccco2)cc1	DNMT1 inh 64 (no result: NS3 helicase inh) | DNMT1 inh conf inactive | Beacon interf inactive
CCCn1c(N)c(NCCN2CCOCC2)c(=O)n(CC(=O)NCc2ccccc2)c1=O	DNMT1 inh 86 | DNMT1 inh conf inactive | Beacon interf inactive
C[C@H]1CCCCO[C@@H](CN(C)Cc2ccc(C(F)(F)F)cc2)[C@@H](C)CN([C@@H](C)CO)C(=O)c2cc(N(C)C)ccc2O1	none (no result: NS3 helicase inh, NSD2 inh, DNMT1 inh)
Cc1ccccc1OCC(=O)N/N=C/c1ccc([N+](=O)[O-])o1	none
O=C(O)CC1S/C(=N\N=C2CCCCCC2)N(c2ccccc2)C1=O (stereo not drawn)	none
COCC(=O)N(C)C[C@H]1N[C@@](C)(C(=O)OC)[C@H]2C(=O)N(C)C(=O)[C@@H]12	DNMT1 inh 86 (no result: NS3 helicase inh, NSD2 inh) | DNMT1 inh conf inactive | Beacon interf inactive
COc1ccc(C(C)(C)C)cc1NC(=O)c1ccc2c(c1)SC1=NS(=O)(=O)CCN12	DNMT1 inh 69 | DNMT1 inh conf inactive | Beacon interf inactive
CCNC(=O)[C@@H]1[C@@H](CO)[C@@H]2Cn3c(ccc(-c4ccncc4)c3=O)[C@@H]2N1Cc1ccc2c(c1)OCO2	none (no result: NS3 helicase inh, NSD2 inh, DNMT1 inh)
CN(C=[N+](C)C)c1cccc2c1C(=O)c1ccccc1C2=O	NSD2 inh 69, DNMT1 inh 62 (no result: Casp6 inh) | DNMT1 inh conf inactive | Beacon interf inactive
O=C(O)CN1C(=O)/C(=C/c2ccccc2Cl)Oc2ccccc21	none
C[C@@H]1CCCCO[C@@H](CN(C)CC2CCCCC2)[C@@H](C)CN([C@H](C)CO)C(=O)c2cc(NC(=O)Cc3ccccc3)ccc2O1	none (no result: NS3 helicase inh, NSD2 inh, DNMT1 inh)
C/C=C/c1ccc2c(c1)O[C@@H](CN(C)Cc1ccncc1)[C@H](C)CN([C@H](C)CO)S2(=O)=O	none (no result: NS3 helicase inh, NSD2 inh, DNMT1 inh)
C[C@@H]1CN([C@@H](C)CO)C(=O)c2cc(NC(=O)Nc3ccccc3)ccc2O[C@@H](C)CCCCO[C@H]1CN(C)S(=O)(=O)c1ccc(Cl)cc1	none (no result: NS3 helicase inh, NSD2 inh, DNMT1 inh)
COc1ccccc1CCNC(C)CCc1ccc(O)cc1 (stereo not drawn)	DNMT1 inh 68 | DNMT1 inh conf inactive | Beacon interf inactive
